Laboratory results published in ChEMBL document CHEMBL4145447, “4-arylamidobenzyl substituted 5-bromomethylene-2(5H)-furanones for chronic bacterial infection” (Eur J Med Chem, 2018).
The source made the active and inactive calls. No cut-off for these calls is given here.

Experiments:
[1] = target: T1, Anthranilate--CoA ligase (Pseudomonas aeruginosa (strain ATCC 15692 / DSM 22644 / CIP 104116 /JCM 14847 / LMG 12228 / 1C / PRS 101 / PAO1)) (UniProt Q9I4X3); experiment: Inhibition of Pseudomonas aeruginosa PAO1 GFP-fused quorum sensing pqsA at 5 to 100 uM measured every 15 mins up to 12 hrs by GFP reporter gene assay
T1 sequence (whole entry): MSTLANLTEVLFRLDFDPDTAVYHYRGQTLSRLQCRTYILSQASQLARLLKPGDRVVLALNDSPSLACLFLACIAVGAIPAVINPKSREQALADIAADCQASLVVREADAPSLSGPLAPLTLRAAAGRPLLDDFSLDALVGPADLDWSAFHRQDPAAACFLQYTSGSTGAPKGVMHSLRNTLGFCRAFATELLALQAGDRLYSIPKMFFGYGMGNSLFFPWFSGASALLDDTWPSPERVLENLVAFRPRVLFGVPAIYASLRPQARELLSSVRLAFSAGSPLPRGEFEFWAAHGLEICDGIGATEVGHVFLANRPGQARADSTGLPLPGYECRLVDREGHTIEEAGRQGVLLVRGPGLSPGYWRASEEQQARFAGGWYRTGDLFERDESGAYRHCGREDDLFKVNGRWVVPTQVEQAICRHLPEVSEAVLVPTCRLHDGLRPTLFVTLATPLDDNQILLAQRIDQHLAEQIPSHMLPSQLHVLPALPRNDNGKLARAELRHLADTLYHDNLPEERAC
Method in brief: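 GFP reporter strains of P. aeruginosa PAO1 (lasB-, rhlA- or pqsA-promoter fused to unstable gfp(ASV)) grown overnight in LB at 37 °C, 200 rpm, 18 h, then diluted 1:100. Culture mixed 1:1 with compound diluted in LB from 10 mM DMSO stock (0.1% DMSO final). Fluorescence (ex 485/em 528 nm) read every 15 min at 37 °C for ≥12 h.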

Mus musculus = experiment: Anti-inflammatory activity in LPS-induced sepsis shock mouse model assessed as survival rate at 20 mg/kg, iv pretreated daily for 5 days followed LPS treatment on day 5 at 1 hr post last dose and measured after 7 days relative to control; format: functional
Method in brief: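 Male SPF mice, randomly grouped, dosed i.v. with compound dissolved in DMSO and diluted in physiological saline; vehicle group given a similar volume. LPS was injected on day 5, 1 h after the last administration. Survival was recorded every 12 h for 7 days after LPS, with 11 animals per group per figure legend.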

Row | inhibition [1] | Structure (SMILES) | survival at 20 mg/kg (Mus musculus) [%]
1 | inactive | O=C(C=Cc1ccccc1)Nc1ccc(CC2=CC(=O)O/C2=C/Br)cc1 | –
2 | – | O=C(Cc1ccc(F)cc1)Nc1ccc(CC2=CC(=O)OC2=CBr)cc1 | 45.5
